Assay outcomes from PubChem.
ABHD5 PLIN5 PPI: ABHD5-PLIN5 interaction inhibitors, primary screen, cell lysate, split luciferase complementation, luminescence. actives 0.78% (n = 360,000). Perilipin-5 (Homo sapiens) + 1-acylglycerol-3-phosphate O-acyltransferase ABHD5 (Homo …. Split G. princeps luciferase complementation, 4 h. inhibition, % at 4 µM;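 active = inhibition above the mean inhibition across every tested compound plus 3 SD, cut at about 22% in these data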;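 note: 0% = DMSO only wells and the 100% control is not disclosed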
NadD block: inhibitors of S. aureus NadD, primary screen, biochemical, colorimetric, uHTS. Nicotinate-nucleotide adenylyltransferase NadD (Staphylococcus aureus N315). purified NadD enzyme, colorimetric absorbance read-out. inhibition, % at 20 µM. actives 0.78% (n = 360,000). AID 602399, 2012; in the data active = inhibition above about 26%
rCAG binder: binders of r(CAG) RNA repeats, primary screen, biochemical, fluorescence. actives 1.3% (n = 370,000). inhibition, % at 3 µM. AID 651821, 2012. r(CAG) RNA repeat, TO-PRO-1 dye displacement fluorescence;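 active = inhibition above the plate cutoff, the mean of all test compounds on that plate plus 3 SD, cut at about 35% in these data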;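 note: 0% = DMSO alone and 100% = 100 µM mitoxantrone as full dye displacement; higher means more dye released from RNA so lower well fluorescence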
core dimer inh: inhibitors of HCV core protein dimerization, primary screen, biochemical, TR-FRET, high-throughput | TR-FRET GST/Flag-core106 dimerization, 1536-well | AID 1899, 2009 | actives 0.33% (n = 300,000) | inhibition, % at 5 µM;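 active = inhibition above the mean of all tested compounds plus 3 SD, set per screening campaign, cut at about 45% in these data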
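Assay system: tagged HCV core106 pair (GST and Flag); medium: KF-containing HEPES buffer, pH 7.45, DTT, CHAPS, BSA; also added: Eu donor and XL665 acceptor anti-tag antibodies; dosing: 5 µM single dose; timing: compound-protein-antibody incubation 4 h at 22.5 °C; signal: TR-FRET 671 and 617 nm emission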
ABHD5 PLIN5 conf: ABHD5-PLIN5 interaction inhibitors, confirmation, biochemical, luminescence; shares compounds with ABHD5 PLIN5 PPI; inhibition, % at 4 µM; actives 67% (n = 2,200); in the data active = inhibition above about 23%;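 note: 0% = DMSO vehicle wells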
HNF4 counter: HNF4 dimerization inhibitors, counter-screen for ABHD5-PLIN5 interaction inhibitor project, biochemical, split-luciferase complementation, luminescence | shares compounds with ABHD5 PLIN5 PPI | inhibition, % at 4 µM | actives 77% (n = 2,200) | AID 651674, 2012;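 active = mean inhibition across replicate wells exceeding the computed hit threshold, cut at about 13% in these data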;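 note: light from luciferase halves that rejoin when HNF4 fusion proteins dimerize; 0% = DMSO only wells and the 100% control is not given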
Target sequence (P41235 whole entry, looked up, the tested form may be a part): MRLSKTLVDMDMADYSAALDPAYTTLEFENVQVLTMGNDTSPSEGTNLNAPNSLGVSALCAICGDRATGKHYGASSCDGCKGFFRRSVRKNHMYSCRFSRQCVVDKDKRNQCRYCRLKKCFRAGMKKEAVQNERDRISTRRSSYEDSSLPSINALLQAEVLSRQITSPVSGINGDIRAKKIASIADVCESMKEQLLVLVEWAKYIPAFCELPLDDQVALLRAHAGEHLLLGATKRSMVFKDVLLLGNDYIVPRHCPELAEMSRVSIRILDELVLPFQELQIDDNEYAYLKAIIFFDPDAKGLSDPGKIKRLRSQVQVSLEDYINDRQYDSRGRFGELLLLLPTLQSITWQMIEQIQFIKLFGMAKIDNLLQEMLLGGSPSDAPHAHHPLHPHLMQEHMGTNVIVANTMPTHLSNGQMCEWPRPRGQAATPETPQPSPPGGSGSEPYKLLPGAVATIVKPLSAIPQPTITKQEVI
Numbers without * were called inactive; x = not tested or not shown; ! = not confirmed by another sample. Sampled rows, rich in hits. Any-hit rate of the full collection: about 2.6%.

SMILES	ABHD5 PLIN5 PPI	NadD block	rCAG binder	core dimer inh	ABHD5 PLIN5 conf	HNF4 counter
O=C(CSc1nc(O)cc(=O)n1-c1ccccc1)NC1CCCCC1	-5	0	7	0	x	x
COc1ccccc1C(=O)Nc1sc(C(=O)N2CCCC2)c(C)c1C#N	60*	0	2	8	3	2
CCN(CC)c1ccc(C(=C2C=CC(=[N+](CC)CC)C=C2)c2ccccc2)cc1	98*	1	12	x	102*	109*
Cc1cccc(Nc2nnc(SC(C)C(=O)NC3CC3)s2)c1 (centres undefined)	-3	-4	3	x	x	x
CN(C)c1cccc2c(S(=O)(=O)NCC3CCN(C(=O)C(=O)c4cc5ccccc5o4)CC3)cccc12	x	x	9	x	x	x
O=C1/C(=C\c2ccccc2)SC(=S)N1CCC(=O)N1CCCCC1CCO (centres undefined)	-1	0	-3	8	x	x
CCCCCCCCN1C(=O)[C@@H](CC(=O)NCCC(C)C)C[C@@]2(C(=O)OC)C1=C[C@H](C1CCCC1)O[C@@H]2C	x	x	2	x	x	x
C[C@@H]1COc2cccc(NCCCN3CCOCC3)c2S(=O)(=O)N1	x	x	1	x	x	x
CCCCN1CC2([N+](=O)[O-])C=CC(=O)C([N+](=O)[O-])(C1)C2CC(=O)c1ccccc1 (centres undefined)	0	3	10	22	x	x
O=C(OC12CCCN(C1)/C(=C/c1cccnc1)C2)c1ccco1 (centres undefined)	x	x	0	x	x	x
Cc1ccc(CN(C)C[C@H]2OCc3cnnn3CCCC(=O)N([C@H](C)CO)C[C@@H]2C)cc1	x	x	-2	x	x	x
N#C/C(=C\c1ccc(N2CCOCC2)o1)c1ccccc1	76*	7	12	-17	37*	101*
Cc1cc(C)nc(N2N=C(C(C)(C)C)CC2=O)n1	37*	-6	-5	0	7	26*
CC(C)N(C(N)=NC(=O)OCc1ccccc1)C(C)C	x	x	-2	x	x	x
CC1OC(CC(=O)O)CC2=C1C(=O)c1c(O)cccc1C2=O (centres undefined)	99*	0	12	x	4	5
CCCn1nc2cc(C(=O)NCc3ccc(OC)cc3)ccc2c1OCC	-2	-1	-8	-5	x	x
C=CCN1[C@@H](C)[C@H](c2ccccc2)Oc2cccc(NCC(C)C)c2S1(=O)=O	x	x	1	x	x	x
COc1ccc(/C=N/n2c(-c3cc(C)[nH]n3)n[nH]c2=S)cc1	-8	5	1	1	x	x
CCN1C(=O)N/C(=C/c2ccc(C)o2)C1=O	42*	8	1	7	27*	89*
CCCC(=O)N1CCC1(C)C(=O)NS(=O)(=O)c1cccc(F)c1 (centres undefined)	-4	3	-1	x	x	x
CCC1(C(=O)OC)NC(c2ccco2)C2C(=O)N(c3ccccc3)C(=O)C21 (centres undefined)	25*	0	3	3	11	13*
C#CCNC(=O)C[C@@H]1C(=O)N(CC=C)C2=CCCCC[C@]21C(=O)OC	x	x	5	x	x	x
COC(=O)C(=C/C(C)=C/c1cccnc1)C(=O)OC	34*	1	2	-8	54*	53*
Cc1nn(-c2ccccn2)c2nc(-c3cccs3)cc(C(=O)NCc3ccco3)c12	35*	15	12	18	14	15*
COC(=O)c1ccc(-c2ccc3c(c2)[C@]2(CCC[C@@H](OCc4ccccc4)[C@@H]2NC(=O)CCc2ccccc2)C(=O)N3Cc2ccccc2)cc1	x	x	9	x	x	x
SMILES	ABHD5 PLIN5 PPI	NadD block	rCAG binder	core dimer inh	ABHD5 PLIN5 conf	HNF4 counter
O=C1C(Cl)=C(N2CCOCC2)C(=O)N1c1ccccc1Cl	30*	-7	x	-2	59*	85*
CCOc1ccc(NC(=O)COc2ccc(-n3cnnn3)cc2)cc1	5	3	1	x	x	x
CCOc1cc(/C=C2\COc3ccccc3C2=O)cc(Br)c1OCC(=O)N(C)C	77*	3	-2	9	86*	94*
CCc1nnc(NC(=O)Nc2ccc(OC)cc2)s1	-5	1	24	0	x	x
CCOc1ccc(NC(=O)CN(C)C(=O)C2CC(=O)N(Cc3ccco3)C2)cc1OCC (centres undefined)	23*	2	-1	x	29*	24*
O=C(/C=C/c1cccc(Cl)c1)c1ccc([N+](=O)[O-])o1	96*	-2	14	8	103*	110*
Cc1cccc(C(=O)Nc2nc3ccc(S(C)(=O)=O)cc3s2)c1	0	-8	15	x	x	x
C=CCn1c(SC(F)F)nc2scc(-c3ccco3)c2c1=O	4	-5	10	-5	x	x
Cc1ccc2c(CC(=O)N3CCN(S(=O)(=O)c4ccc5c(c4)OCCO5)CC3)coc2c1	27*	-5	2	14	57*	x
CCN1/C(=C/c2ccc3ccccc3[n+]2CC)C=Cc2ccccc21	41*	11	14	-12	55*	53*
Cc1oc(=O)c(NC(=O)c2ccc(Cl)cc2)cc1C(=O)c1ccccc1	46*	-6	6	3	11	95*
O=C(/C(=C/c1ccccc1)n1cncn1)c1ccc(Cl)cc1Cl	33*	2	2	-2	90*	57*
C=CCN1C(=O)/C(=C/c2ccc(O)c(OC)c2)S/C1=N/c1nccs1	-4	12	35	-2	x	x
Cn1c(N=Nc2ccc(N3CCOCC3)cc2)[n+](C)c2ccccc21	24*	-1	23	x	21	39*
COc1ccccc1/C=C/C(=O)c1ccccc1	29*	-9	-4	x	55*	34*
CC(=O)Nc1ccc(CN(C)c2c(C)nc3ccc(C(=O)NCCc4ccccn4)cn23)cc1	2	-6	-1	x	x	x
CCSc1nnc(-c2c[nH]c3ccccc23)o1	98*	-8	x	11	5	4
CC(=O)N=c1c(C#N)cc2c(=O)n3cccc(C)c3nc2n1Cc1ccco1	49*	10	8	15	13	14*
COc1ccccc1C(=O)/C=C/c1ccc(N2CCCCC2)c([N+](=O)[O-])c1	37*	5	3	13	64*	67*
Cc1cccc(-c2cccc3c4c([nH]c23)[C@@H]2C[C@H](N(C)C(=O)c3ccccc3C)[C@H]([C@H](C)O)CN2CC4)c1	x	x	4	x	x	x
